From ChEMBL document CHEMBL2440067, “Novel 3-nitro-1H-1,2,4-triazole-based piperazines and 2-amino-1,3-benzothiazoles as antichagasic agents” (Bioorg Med Chem, 2013)

What was measured:
L6 = assay: Cytotoxicity against rat L6 cells after 72 hrs by Alamar blue assay; type: cell-based; details: L6, 72 h
In short: (§1)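 96-well plate growth-inhibition format. Targets were T. b. rhodesiense bloodstream trypomastigotes, T. cruzi Tulahuen C4 amastigotes inside L6 rat skeletal myoblasts, axenically cultured L. donovani MHOM-ET-67/L82 amastigotes, and L6 cells alone for cytotoxicity.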

[1] = Selectivity index, ratio of IC50 for rat L6 cells to IC50 for Leishmania donovani MHOM-ET-67/L82 amastigotes; type: toxicity, cell-based; details: read-out: Ratio IC50
In short: (§2)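 SI is the L6 myoblast IC50 divided by the IC50 against the parasite named. IC50s come from 96-well dose-response curves, each the mean of two independent assays.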

Trypanosoma cruzi [2] = assay: Antimicrobial activity against Trypanosoma cruzi Tulahuen C4 amastigotes infected in rat L6 cells after 96 hrs by beta-galactosidase reporter gene assay; type: functional, organism-based; details: Tulahuen C4, L6, 96 h; in short: as §1
[3] = Selectivity index, ratio of IC50 for rat L6 cells to IC50 for Trypanosoma cruzi Tulahuen C4 amastigotes; type: toxicity, cell-based; details: read-out: Ratio IC50; in short: as §2
[4] = system: Trypanosoma brucei rhodesiense; assay: Antimicrobial activity against blood stream form of Trypanosoma brucei rhodesiense STIB 900 after 72 hrs by Alamar blue assay; type: functional, organism-based; details: STIB 900, 72 h; in short: as §1
Leishmania donovani = assay: Antimicrobial activity against Leishmania donovani MHOM-ET-67/L82 amastigotes after 72 hrs by Alamar blue assay; type: functional, organism-based; details: MHOM-ET-67/L82, 72 h; in short: as §1
Trypanosoma cruzi [5] = assay: Ratio of banznidazole IC50 to compound IC50 for Trypanosoma cruzi Tulahuen C4 amastigotes; type: functional
[6] = Selectivity index, ratio of IC50 for rat L6 cells to IC50 for blood stream form of Trypanosoma brucei rhodesiense STIB 900; type: toxicity, cell-based; details: read-out: Ratio IC50; in short: as §2
[7] = Prodrug conversion assessed as Trypanosoma brucei brucei recombinant his-tagged nitroreductase-mediated NADH oxidization by spectrophotometric analysis; type: ADME; details: isolated protein

IC50 (Trypanosoma cruzi [2]) [µM] | IC50 [4] [µM] | Drug metabolism [7] [nmol/min/mg] | Structure (SMILES) | IC50 (L6) [µM] | selectivity ratio [1] | selectivity ratio [3] | IC50 (Leishmania donovani) [µM] | Ratio IC50 (Trypanosoma cruzi [5]) | selectivity ratio [6]
34.4 | 62.4 |  | COc1ccc(N2CCN(CCCn3ccnc3[N+](=O)[O-])CC2)cc1.Cl.Cl | 137 | < 1 | 4 | 186 | 0.1 | 2.2
0.048 | 0.231 |  | Cl.Cl.Cl.Cl.O=[N+]([O-])c1ncn(CCCN2CCN(c3ccc(Cl)c(Cl)c3)CC2)n1 | 41.7 | 3.7 | 868 | 11.3 | 32.7 | 180
1.68 | 49.6 |  | Cl.Cl.O=[N+]([O-])c1ncn(CCCN2CCN(c3ncccn3)CC2)n1 | > 100 | 1 | 152 | > 100 | 0.9 | 5.2
0.848 | 35.6 |  | Cl.Cl.O=[N+]([O-])c1ncn(CCCN2CCN(c3ccccn3)CC2)n1 | 153 | < 1 | 180 | > 315 | 1.9 | 4.3
3.23 | 7.61 |  | O=[N+]([O-])c1nccn1CCCNc1nc2ccc(Cl)cc2s1 | 49.5 | 11.6 | 15.3 | 4.27 | 0.6 | 6.5
0.059 | 0.204 |  | O=[N+]([O-])c1ncn(CCCNc2nc3ccc(Cl)cc3s2)n1 | 102 | 22.7 | 1720 | 4.49 | 26.6 | 500
 |  | 364 | Cl.Cl.O=[N+]([O-])c1ncn(CCCCN2CCN(Cc3ccc(C(F)(F)F)cc3)CC2)n1 |  |  |  |  | 3.8 | 
0.142 | 0.355 |  | O=[N+]([O-])c1ncn(CCCCNc2nc3ccc(Cl)cc3s2)n1 | 44.5 | 10.9 | 314 | 4.1 | 14.4 | 126
 |  | 218 | O=C(Cn1ccnc1[N+](=O)[O-])NCc1ccccc1 [BENZNIDAZOLE] |  |  |  |  |  | 
0.556 | 35.6 |  | COc1ccc(N2CCN(CCCn3cnc([N+](=O)[O-])n3)CC2)cc1.Cl.Cl | 125 | < 1 | 224 | > 239 | 2.8 | 3.5
 |  | 788 | Cl.Cl.O=[N+]([O-])c1ncn(CCCN2CCN(c3ccc(C(F)(F)F)cc3)CC2)n1 |  |  |  |  | 39.2 | 
0.566 | 0.954 |  | O=[N+]([O-])c1ncn(CCCNc2nc3ccccc3s2)n1 | 162 | 8.1 | 287 | 20 | 3.6 | 170
0.828 | 10.5 |  | Cl.Cl.N#Cc1ccccc1N1CCN(CCCn2cnc([N+](=O)[O-])n2)CC1 | 113 | < 1 | 137 | 180 | 2.5 | 10.8
0.419 | 23.9 |  | Cc1ccc(N2CCN(CCCn3cnc([N+](=O)[O-])n3)CC2)cc1.Cl.Cl | 121 | < 1 | 289 | 173 | 3.7 | 5.1
9.4 | 10.7 |  | Cl.Cl.Cl.Cl.O=[N+]([O-])c1nccn1CCCN1CCN(Cc2ccc(Cl)c(Cl)c2)CC1 | 79.2 | < 1 | 8.4 | 150 | 0.2 | 7.4
4.88 | 52.5 |  | O=[N+]([O-])c1nccn1CCCNc1nc2ccccc2s1 | 176 | 15.4 | 36.1 | 11.4 | 0.4 | 3.4
 |  | 74 | CC1CS(=O)(=O)CCN1/N=C/c1ccc([N+](=O)[O-])o1 (centres undefined) [NIFURTIMOX] |  |  |  |  |  | 
 |  | 420 | Cl.Cl.O=[N+]([O-])c1ncn(CCCN2CCN(Cc3ccc(C(F)(F)F)cc3)CC2)n1 |  |  |  |  | 4.6 | 
1.75 | 3.87 |  | O=[N+]([O-])c1nccn1CCCCNc1nc2ccc(Cl)cc2s1 | 43 | 5.5 | 24.6 | 7.3 | 1.2 | 11.1
0.286 | 0.78 |  | Cl.Cl.Cl.Cl.O=[N+]([O-])c1ncn(CCCN2CCN(Cc3ccc(Cl)c(Cl)c3)CC2)n1 | 33.5 | 1.4 | 117 | 23.9 | 7.1 | 42.9
8.8 | 1.34 |  | O=[N+]([O-])c1ncn(CCCN2CCN(c3ccncc3)CC2)n1 | 154 | < 1 | 17.5 | > 315 | 0.2 | 115
4.7 | 15.6 |  | Cl.O=C(C1CC1)N1CCN(CCCn2cnc([N+](=O)[O-])n2)CC1 | 203 | < 1 | 43.1 | > 290 | 0.3 | 13
